According to ChEMBL document CHEMBL3400011, “Canthinone alkaloids are novel protein tyrosine phosphatase 1B inhibitors” (Bioorg Med Chem Lett, 2015):

Columns and labels:
[1] = biological target: T1, Tyrosine-protein phosphatase non-receptor type 1 (Homo sapiens) (UniProt P18031); experiment: Inhibition of PTP1B (unknown origin) assessed as inhibition rate at 100 uM
T1 sequence (whole entry): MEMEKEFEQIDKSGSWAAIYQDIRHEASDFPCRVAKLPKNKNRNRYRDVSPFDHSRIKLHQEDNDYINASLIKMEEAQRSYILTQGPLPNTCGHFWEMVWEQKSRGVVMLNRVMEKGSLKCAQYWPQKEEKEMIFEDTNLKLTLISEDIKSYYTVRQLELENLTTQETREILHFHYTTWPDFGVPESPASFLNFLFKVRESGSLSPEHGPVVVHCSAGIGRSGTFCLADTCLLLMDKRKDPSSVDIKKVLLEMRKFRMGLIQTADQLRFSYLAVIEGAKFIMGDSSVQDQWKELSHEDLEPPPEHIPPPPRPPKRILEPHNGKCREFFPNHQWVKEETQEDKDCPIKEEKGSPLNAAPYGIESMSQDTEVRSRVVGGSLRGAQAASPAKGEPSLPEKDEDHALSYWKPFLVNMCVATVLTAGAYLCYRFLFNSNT
How it was run: (§1)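 PTP1B enzymatic assay with RK-682 as the positive control. For the single-point screen, compounds were tested at a final 100 µM. For dose–response, inhibition was measured over a range of compound concentrations, and IC50 was obtained by regression analysis.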

[2] = biological target: Dual specificity protein phosphatase 3 (Homo sapiens) (UniProt P51452); experiment: Inhibition of VHR (unknown origin) assessed as inhibition rate at 75 uM
Chain of Dual specificity protein phosphatase 3 (Homo sapiens) (P51452 whole entry, looked up): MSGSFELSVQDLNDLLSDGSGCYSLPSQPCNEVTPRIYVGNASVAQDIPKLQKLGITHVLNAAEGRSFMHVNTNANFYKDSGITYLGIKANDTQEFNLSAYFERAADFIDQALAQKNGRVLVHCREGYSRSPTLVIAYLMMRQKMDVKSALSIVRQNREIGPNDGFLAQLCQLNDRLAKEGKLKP

[3] = biological target: T2, Tyrosine-protein phosphatase non-receptor type 11 (Homo sapiens) (UniProt Q06124); experiment: Inhibition of SHP2 (unknown origin) assessed as inhibition rate at 75 uM
T2 sequence (whole entry): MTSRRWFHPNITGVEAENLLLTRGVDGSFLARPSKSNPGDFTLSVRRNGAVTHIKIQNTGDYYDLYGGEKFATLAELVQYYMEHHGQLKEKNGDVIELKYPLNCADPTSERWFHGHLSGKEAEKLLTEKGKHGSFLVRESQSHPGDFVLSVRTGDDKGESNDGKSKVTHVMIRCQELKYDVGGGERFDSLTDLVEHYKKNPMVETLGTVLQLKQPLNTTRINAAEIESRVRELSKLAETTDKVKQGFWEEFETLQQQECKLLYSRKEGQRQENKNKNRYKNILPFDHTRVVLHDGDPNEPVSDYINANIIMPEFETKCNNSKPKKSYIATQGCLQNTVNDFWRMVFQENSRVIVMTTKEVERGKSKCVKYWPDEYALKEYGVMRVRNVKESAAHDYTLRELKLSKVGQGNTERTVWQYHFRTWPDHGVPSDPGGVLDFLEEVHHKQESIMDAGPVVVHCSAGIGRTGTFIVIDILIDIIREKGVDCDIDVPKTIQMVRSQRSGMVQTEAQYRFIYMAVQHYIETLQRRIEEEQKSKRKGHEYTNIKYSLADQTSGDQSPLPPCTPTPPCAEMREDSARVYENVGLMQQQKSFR

[4] = biological target: T3, Tyrosine-protein phosphatase non-receptor type 1 (Homo sapiens, UniProt P18031); experiment: Inhibition of PTP1B (unknown origin); how it was run: as §1
T3 sequence (P18031 whole entry): T1 sequence (whole entry)

[5] = system: HepG2; experiment: Induction of Akt phosphorylation in insulin-stimulated human HepG2 cells assessed as pAkt/Akt ratio at 50 uM after 5 mins by western blotting analysis relative to control; format: functional
How it was run: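 HepG2 cells were treated with compound at 50 µM, then stimulated with insulin. pAkt was assessed by western blotting at 0 and 5 min after insulin. DMSO served as the negative control and sodium orthovanadate (200 µM) as the positive control. Values are expressed relative to control.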

[6] = biological target: Tyrosine-protein phosphatase non-receptor type 6 (Homo sapiens) (UniProt P29350); experiment: Inhibition of SHP1 (unknown origin) assessed as inhibition rate at 75 uM
Chain of Tyrosine-protein phosphatase non-receptor type 6 (Homo sapiens) (P29350 whole entry): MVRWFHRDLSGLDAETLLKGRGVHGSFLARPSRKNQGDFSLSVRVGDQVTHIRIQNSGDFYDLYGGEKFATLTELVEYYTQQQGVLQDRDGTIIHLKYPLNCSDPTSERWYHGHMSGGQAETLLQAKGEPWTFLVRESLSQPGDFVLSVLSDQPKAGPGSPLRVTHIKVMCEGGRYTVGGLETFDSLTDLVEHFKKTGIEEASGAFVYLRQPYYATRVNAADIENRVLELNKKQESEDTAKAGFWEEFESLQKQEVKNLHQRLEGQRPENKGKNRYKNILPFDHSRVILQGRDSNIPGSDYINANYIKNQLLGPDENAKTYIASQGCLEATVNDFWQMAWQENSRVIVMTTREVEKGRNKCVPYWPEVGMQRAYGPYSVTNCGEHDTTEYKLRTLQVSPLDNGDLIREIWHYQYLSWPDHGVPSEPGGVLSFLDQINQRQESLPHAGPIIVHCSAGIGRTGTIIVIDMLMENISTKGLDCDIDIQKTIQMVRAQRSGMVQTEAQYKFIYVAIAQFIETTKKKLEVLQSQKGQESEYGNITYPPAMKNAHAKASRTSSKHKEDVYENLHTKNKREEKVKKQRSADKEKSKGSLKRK

[7] = biological target: T3, Tyrosine-protein phosphatase non-receptor type 1; experiment: Non-competitive inhibition of PTP1B (unknown origin) assessed as hydrolysis of para-nitrophenylphosphate by Lineweaver-Burk plot
How it was run: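 Kinetic study of PTP1B varying both compound and p-nitrophenylphosphate substrate concentrations. Mode was read from Lineweaver–Burk plots. Slopes from those plots were replotted against compound concentration (secondary plot), and Ki was calculated from that plot.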

[8] = species on record: Homo sapiens; experiment: Ratio of inhibition rate for PTP1B (unknown origin) at 75 uM to inhibition rate for VHR (unknown origin) at 75 uM
[9] = biological target: T4, Tyrosine-protein phosphatase non-receptor type 2 (Homo sapiens) (UniProt P17706); experiment: Inhibition of TCPTP (unknown origin) assessed as inhibition rate at 75 uM
T4 sequence (whole entry): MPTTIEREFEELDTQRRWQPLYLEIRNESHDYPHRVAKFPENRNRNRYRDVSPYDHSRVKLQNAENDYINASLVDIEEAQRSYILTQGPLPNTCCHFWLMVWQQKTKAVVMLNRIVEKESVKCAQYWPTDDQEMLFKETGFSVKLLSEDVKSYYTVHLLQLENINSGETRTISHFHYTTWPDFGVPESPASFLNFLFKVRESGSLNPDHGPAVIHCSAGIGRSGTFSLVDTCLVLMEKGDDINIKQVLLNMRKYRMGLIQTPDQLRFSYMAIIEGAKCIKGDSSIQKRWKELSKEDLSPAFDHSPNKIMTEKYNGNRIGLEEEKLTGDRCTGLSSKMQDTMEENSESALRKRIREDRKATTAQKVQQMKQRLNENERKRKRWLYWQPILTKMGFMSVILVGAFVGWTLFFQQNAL

[10] = species on record: Homo sapiens; experiment: Ratio of inhibition rate for PTP1B (unknown origin) at 75 uM to inhibition rate for TCPTP (unknown origin) at 75 uM
[11] = species on record: Homo sapiens; experiment: Ratio of inhibition rate for PTP1B (unknown origin) at 75 uM to inhibition rate for SHP1 (unknown origin) at 75 uM
[12] = species on record: Homo sapiens; experiment: Ratio of inhibition rate for PTP1B (unknown origin) at 75 uM to inhibition rate for SHP2 (unknown origin) at 75 uM
[13] = biological target: T1, Tyrosine-protein phosphatase non-receptor type 1 (Homo sapiens); experiment: Inhibition of PTP1B (unknown origin) assessed as inhibition rate at 75 uM

| Structure (SMILES) | inhibition [1] [%] | further results |
| --- | --- | --- |
| CCCCn1ccc2c3n(c(=O)c(=O)cc1-3)c1ccccc21 | 42 |  |
| COc1cc2nccc3c4ccccc4n(c1=O)c23 [5-METHOXYCANTHINONE] |  | inhibition [2]: 27.5%; inhibition [3]: 18.3%; IC50 [4]: 20.3 µM; pAkt/Akt ratio [5]: 1.3; inhibition [6]: 22.8%; Ki [7]: 10.3 µM; Ratio [8]: 3.3; inhibition [9]: 48.4%; Ratio [10]: 1.9; Ratio [11]: 4; Ratio [12]: 5; inhibition [13]: 91% |
| COc1c(O)c2nccc3c4cc(O)ccc4n(c1=O)c23 | 30.5 |  |
| CCc1ncc(OC)c2c1[nH]c1ccccc12 | 16.1 |  |
| CCC1NC(C(=O)c2ccccc2)Cc2c1[nH]c1ccccc21 (configuration not stated) | 4.7 |  |
| CCn1ccc2c3n(c(=O)c(=O)cc1-3)c1ccccc21 | 63.4 |  |
| CC(=O)c1nccc2c1[nH]c1ccccc12 | 25.1 |  |
| COc1ccc2c3ccnc4ccc(=O)n(c2c1)c43 | 34.9 |  |
| COc1cccc2c1[nH]c1c(CCn3ccc4c5n(c(=O)c(=O)cc3-5)c3ccccc43)ncc(OC)c12 | 48.5 |  |
| Cc1c2[nH]c3ccccc3c2cc[n+]1[O-] | -3 |  |
| O=c1ccc2nccc3c4ccccc4n1c23 | 15.3 |  |
| CCCC1NC(C(=O)OC)Cc2c1[nH]c1ccccc21 (configuration not stated) | 7.9 |  |
| COc1cnc2ccc(=O)n3c4ccccc4c1c23 | 23.7 |  |
| COC(=O)c1cc2c([nH]c3ccccc32)c(C)n1 | 14.3 |  |
| COc1cnc(C(=O)CC(CO)c2ncc(OC)c3c2[nH]c2ccccc23)c2[nH]c3ccccc3c12 (configuration not stated) | 33 |  |
| COCCc1ncc(OC)c2c1[nH]c1c(OC)cccc12 | 28.6 |  |
| CC(C)C1NC(C(=O)O)Cc2c1[nH]c1ccccc21 (configuration not stated) | 11.3 |  |
| Cc1nccc2c1[nH]c1ccccc12 | 7.7 |  |

| Structure (SMILES) | inhibition [1] [%] | further results |
| --- | --- | --- |
| COC(=O)c1nccc2c1[nH]c1ccccc12 | 2.9 |  |
| O=C(O)C1Cc2c([nH]c3ccccc23)CN1 (configuration not stated) | 26 |  |
| COn1c(=O)cc2c3ccccc3n3c(=O)ccc1c23 | 31.2 |  |
| COc1cnc(CCn2ccc3c4n(c(=O)c(=O)cc2-4)c2ccccc32)c2c1c1ccccc1n2OC | 43.9 |  |
| CC1NC(C(=O)O)Cc2c1[nH]c1ccccc21 (configuration not stated) | 21.3 |  |
| COC(=O)C1Cc2c([nH]c3ccccc23)CN1 (configuration not stated) | 21.3 |  |
| CCc1ncc(OC)c2c1[nH]c1c(O)cccc12 | 27.1 |  |
| COc1cccc2c1[nH]c1c(C(=O)CCC(=O)c3ncc(OC)c4c3[nH]c3c(OC)cccc34)ncc(OC)c12 | 43.8 |  |
| Cc1nc(C(=O)O)cc2c1[nH]c1ccccc12 | 18.2 |  |
| CCc1nc(C(=O)OC)cc2c1[nH]c1ccccc12 | 21.2 |  |
| CCC1NC(C(=O)O)Cc2c1[nH]c1ccccc21 (configuration not stated) | 20.8 |  |
| OCc1nccc2c1[nH]c1ccccc12 | 17 |  |
| CCCC1NC(C(=O)O)Cc2c1[nH]c1ccccc21 (configuration not stated) | 46.9 |  |
| COc1c(OC)c2c3c(cc(=O)n2C)c2ccccc2n3c1=O | 34.4 |  |
| C=Cc1ncc(OC)c2c1[nH]c1c(OC)cccc12 | 40.3 |  |
| COC(=O)c1cc2c(cn1)[nH]c1ccccc12 | 23 |  |
| O=c1c(O)cc2nccc3c4ccccc4n1c23 | 84.7 |  |
| CCn1ccc2c3n(c(=O)c(=O)cc1-3)c1cc(OC)ccc21 | 59.4 |  |
